Screening data (PubChem BioAssay)
Mcl1-Bid inh = Mcl-1/Bid binding inhibitors, primary screen, biochemical, TR-FRET, 1536-well. actives 0.97% (n = 220,000). Induced myeloid leukemia cell differentiation protein Mcl-1 (Homo sapiens), Q07820. TR-FRET Mcl-1/Bid-Dy647 peptide binding. inhibition, % at 21.7 µM;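 active = compounds that cut the binding signal by more than half at the single screening dose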;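 also: His-tagged Mcl-1 with europium anti-His antibody binding Bid BH3 peptide; 0% = Mcl-1 plus peptide wells and 100% = peptide-only wells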
Mcl1-Noxa inh = Mcl-1/Noxa binding inhibitors, primary screen, biochemical, TR-FRET, 1536-well; TR-FRET Mcl-1/Noxa peptide binding, 2 h; inhibition, % at 21.7 µM; actives 1.5% (n = 220,000); AID 1022, 2008;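 active = compounds that cut the protein-peptide binding signal by more than 50% relative to plate controls in a single-dose test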;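 also: His-tagged Mcl-1 with rhodamine Noxa BH3 peptide and terbium anti-His antibody; 0% = Mcl-1 plus Noxa peptide wells and 100% = peptide-only wells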
Hck Nef HTS = inhibitors of Nef-activated human Hck kinase, primary screen, biochemical, Z-Lyte FRET, 384-well, Hck-YEEI; inhibition, % at 20 µM; AID 463187, 2010; actives 0.68% (n = 220,000); Tyrosine-protein kinase HCK (Homo sapiens), P08631; Recombinant Hck-YEEI plus Nef, Z-Lyte FRET kinase assay;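 active = Hck-Nef kinase inhibition above about 50%, limit read from the data; inactive = inhibition below that limit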;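 also: 0% = DMSO with Hck plus Nef and 100% = Hck alone without Nef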
Target sequence (P08631 whole entry, looked up): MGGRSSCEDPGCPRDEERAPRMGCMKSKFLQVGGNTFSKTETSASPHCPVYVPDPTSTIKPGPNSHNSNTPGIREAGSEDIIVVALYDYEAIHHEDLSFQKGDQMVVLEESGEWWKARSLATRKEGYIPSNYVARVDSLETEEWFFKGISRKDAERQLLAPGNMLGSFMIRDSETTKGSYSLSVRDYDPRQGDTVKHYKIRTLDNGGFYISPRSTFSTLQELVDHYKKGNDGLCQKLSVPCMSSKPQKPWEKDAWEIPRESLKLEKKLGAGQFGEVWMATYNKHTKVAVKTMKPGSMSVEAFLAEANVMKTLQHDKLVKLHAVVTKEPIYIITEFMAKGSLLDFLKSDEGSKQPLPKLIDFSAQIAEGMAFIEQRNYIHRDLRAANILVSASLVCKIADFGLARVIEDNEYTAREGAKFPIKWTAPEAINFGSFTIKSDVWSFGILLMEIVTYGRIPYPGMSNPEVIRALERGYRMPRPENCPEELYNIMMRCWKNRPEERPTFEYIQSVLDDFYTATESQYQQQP
Biofilm kill mix = clotrimazole potentiators killing C. albicans biofilm, primary screen, 4-compound mixtures; C. albicans biofilm persisters + clotrimazole, fluorescence viability; primary screen in compound mixtures of four per well; inhibition, % at 7.6 µM; actives 0.02% (n = 120,000); AID 1242, 2008;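 active = inhibition above 30.3% in the primary screen of four-compound pools, then above 30% when the compound was retested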;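 also: compounds exposed to preformed 24 h biofilms for 48 h; 0% = untreated biofilm control and 100% = clotrimazole plus chlorhexidine kill blank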
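Probe or stimulus – Clotrimazole 50 µg/mL co-treatment · System – C. albicans biofilms · Schedule – 24 h biofilm formation, then 48 h compound exposure, 37 °C · Evaluation – percent inhibition of biofilm viability · Technique – 2-h Alamar Blue fluorescence, 535/590 nm excitation/emission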
Mcl-1 Bim block = inhibitors of Bim peptide binding to Mcl-1, primary screen, biochemical, bead-based flow cytometry, multiplex. actives 0.1% (n = 190,000). Bim peptide-Mcl-1 binding. Induced myeloid leukemia cell differentiation protein Mcl-1 (Homo sapiens), Q07820. inhibition, % at 10 µM. AID 1009, 2008; in the data active = inhibition above about 40%;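 also: 0% = no compound tracer wells and 100% = peptide blocker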
14-3-3 Bad PPI = inhibitors of 14-3-3 zeta/Bad binding, primary screen, biochemical, TR-FRET, bovine 14-3-3 zeta. AID 781, 2007. actives 0.71% (n = 220,000). TR-FRET 14-3-3zeta/Dy647-pBad peptide displacement, 1 h. inhibition, % at 21.7 µM;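 active = inhibition above about 70%, limit read from the data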;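 also: 0% = full 14-3-3 plus peptide FRET controls and 100% = background without 14-3-3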
Hck Nef conf = retest of Hck:Nef kinase inhibitor hits, confirmation, biochemical, Z-Lyte FRET, 384-well, p-Tyr peptide counterscreen | shares compounds with Hck Nef HTS | Recombinant Hck-YEEI:Nef, Z-Lyte FRET kinase assay | calls only at 10 µM | actives 28% (n = 1,300) | AID 463188, 2010;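 active = average inhibition of at least 50%, with Z-scores no higher than 3 in both the phospho-tyrosine peptide and fluorescence counterscreens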
Active calls of the source: *; i = inactive; ? = inconclusive; · = no result given; + = active, no number; [ ] = another dose, or the depositor's remark. Sampled rows, rich in hits. Any-hit rate of the full collection: about 3.2%.

SMILES | Mcl1-Bid inh | Mcl1-Noxa inh | Hck Nef HTS | Biofilm kill mix | Mcl-1 Bim block | 14-3-3 Bad PPI | Hck Nef conf
O=C(Oc1cccnc1)c1ccco1 | 39 | 0 | -19 | · | -2 | 81* | ·
CC1=CC(=O)c2c(O)ccc(O)c2C1=O | 99* | 96* | 60* | 8 | 23 | 91* | +
C=CCOc1ccc(/C=C2\SC(=S)N(C(C(=O)O)c3ccccc3)C2=O)cc1 (stereo not drawn) | 25 | 72* | 51* | 11 | · | 26 | +
CCCONC(=O)Nc1ccccc1[N+](=O)[O-] | 66* | -9 | 1 | -4 | -4 | 6 | ·
Cn1c(CN2CCOCC2)nnc1SCc1ccc(C#N)cc1 | -21 | -13 | 23 | 9 | 0 | -6 | ·
COc1ccc2nc(C)cc(SCC(=O)Nc3c(C)cccc3C)c2c1 | 68* | -7 | 78* | 15 | -2 | 41 | i
O=C(CN1CC[n+]2c(-c3cccs3)csc21)c1ccc(-c2ccccc2)cc1 | -64 | -24 | 143* | 6 | 0 | -13 | +
COc1ccc(C(=O)N=c2c(C#N)cc3c(=O)n4cccc(C)c4nc3n2Cc2ccco2)cc1 | 20 | 77* | 8 | · | -3 | -8 | ·
CCN1CCN(Cc2ccc(NC(=O)c3ccc(C)c(NC(=O)N4CCNC4=O)c3)cc2C(F)(F)F)CC1 | -34 | 17 | 28 | 14 | · | -1 | ·
CCC(=C(c1ccc(OC)cc1)c1ccc(OC)cc1)c1cn(CC(O)CN2CCN(C)CC2)c2ccccc12 (stereo not drawn) | -30 | 2 | 111* | · | 9 | 96*[fluorescence artefact?] | i
Cc1nc2c(ccc3nc(NC(=O)C4CC4)sc32)s1 | -4 | 1 | 54* | 5 | -1 | -5 | i
CC1=C(C#N)C(=O)N(C2CCS(=O)(=O)C2)C(=O)/C1=C\c1ccc(C)o1 (stereo not drawn) | 4 | 93* | 20 | ? | · | 20 | ·
CC1(C)Cc2nc(N3CCCC3)c(C#N)cc2CO1 | -12 | 8 | 74* | 11 | -1 | -4 | i
CC1=NN(c2ccccc2)C(=O)/C1=C/c1c(O)n(-c2ccc(F)c(Cl)c2)[nH]c1=O | 40 | 86* | 2 | 22 | -3 | 11 | ·
Cc1cc(C)c2c(c1)/C(=N\N=c1\sc3ccccc3n1C)C(=O)N2 | -17 | 26 | 51* | 17 | · | 3 | i
O=C1CN(C(=O)CNCc2ccc(Cl)cc2)c2ccccc2N1 | 20 | 11 | -14 | 12 | · | 15 | ·
Nc1n[nH]c(=S)n1/N=C1/C(=O)Nc2ccccc21 | 22 | 71* | 18 | 1 | 0 | 38 | ·
Cc1cccn2c(=O)c3cc(C(=O)NCc4cccnc4)c(=N)n(C(C)C)c3nc12 | -58 | 6 | 161* | · | 2 | -1 | ·
CC(=O)Nc1sc(N/N=C/c2ccccc2)nc1-c1ccc(C)cc1 | -52 | 7 | 69* | 27 | · | -11 | i
Cc1cccc2c(SCC(=O)NCC3CCCO3)nc(-c3ccc(F)cc3)nc12 (stereo not drawn) | -4 | -9 | 88* | · | 1 | 2 | i
c1cncc(-c2noc(CC3CCCCC3)n2)c1 | -24 | -15 | 3 | · | 0 | 6 | ·
COc1ccc(C(=O)n2cc(C(=O)c3cc(C)ccc3O)cn2)cc1OC | -42 | 23 | 67* | 7 | -4 | 2 | +
Cc1cc(=O)oc2c(N)c(O)ccc12 | -19 | 13 | 0 | · | 0 | 1 | ·
COc1cc2c(cc1OC)CN(c1nc(-c3cccnc3)nc3ccccc13)CC2 | -11 | 11 | 68* | 16 | 1 | 3 | +
CCC(NC(=O)NNC(=O)c1ccncc1)(C(F)(F)F)C(F)(F)F | -53 | -17 | 16 | 26 | · | 6 | ·
SMILES | Mcl1-Bid inh | Mcl1-Noxa inh | Hck Nef HTS | Biofilm kill mix | Mcl-1 Bim block | 14-3-3 Bad PPI | Hck Nef conf
CCCCc1cc(=O)oc2c(CN3CCCC3)c(O)ccc12 | · | · | 97* | · | 0 | · | i
COc1cc(/C=C(/C#N)c2ccc(F)cc2)ccc1OCc1ccc(C(=O)O)o1 | 5 | 29 | 55* | · | 5 | 2 | +
COc1ccc(C2=Nc3cccc4cccc(c34)N2)cc1 | -72 | 35 | 0 | · | 4 | -13 | ·
O=C(NCCc1ccncc1)Nc1cccc(Cl)c1 | -16 | -10 | 1 | · | 5 | -7 | ·
Cc1cnccc1CN(C)Cc1nc(Cc2ccccc2Cl)no1 | -18 | -2 | 17 | 8 | -1 | -6 | ·
CCc1ccccc1NC1=NCC(=O)N1C1CCCC1 | -14 | 4 | 19 | 24 | 0 | 2 | ·
O=C(NCc1cccs1)Nc1cccs1 | -31 | 0 | 0 | · | 0 | -8 | ·
O=S(=O)(Nc1ccc(Cl)cc1)c1ccc(N2CCOCC2)c(NC(=S)NCCN2CCOCC2)c1 | -15 | 22 | -4 | 8 | -6 | -12 | ·
CCc1ccc(NC(=S)N(CCN(C)C)C(C)c2ccncc2)cc1 (stereo not drawn) | -73 | 25 | 20 | 13 | -1 | 7 | ·
CC(C)C1=Nc2cccc3cccc(c23)N1 | -71 | 53* | 3 | · | -6 | 38 | ·
Cn1c(COc2ccccc2)nnc1SCCSc1nnc(COc2ccccc2)n1C | 4 | · | 3 | · | -1 | 3 | ·
CCOc1ccc2noc3c2c1C(=O)c1ccccc1-3 | -6 | 43 | 7 | · | 0 | 11 | ·
COc1cc(CN2CCN(c3cccc(C)c3C)CC2)cc(OC)c1O | -22 | 15 | -3 | · | 0 | 7 | ·
CCOC(=O)C(Sc1cc(-c2ccccc2)nc2ncnn12)C(C)=O (stereo not drawn) | -43 | 0 | 8 | 11 | · | 0 | ·
CSc1nnc(-c2ccco2)c(-c2ccco2)n1 | 27 | 78* | 11 | · | -1 | 6 | ·
COC(=O)C1C(O)=C(C=Nc2ccc3ccccc3c2)C(=O)CC1(C)C (stereo not drawn) | -22 | 18 | 0 | 10 | -2 | -8 | ·
C=CCn1c(SCC(=O)Nc2ccccc2OC)nnc1-c1ccccn1 | -10 | -7 | 1 | · | -4 | 79* | ·
CCO[C@H]1OC(C(=O)N2CCN(Cc3ccccc3)CC2)=C[C@@H](C)[C@@H]1CCCO | -4 | -12 | 16 | 15 | 1 | 3 | ·
CCN(CC)CCn1c2ccc(F)cc2c2nc(C)sc21 | 53* | 42 | -17 | · | 9 | 27 | ·
CCSCc1nnc(SCC(=O)Nc2ccc(F)cc2)n1CC | -19 | 6 | -17 | 13 | -2 | -4 | ·
